The target of assay [1] is Kappa-type opioid receptor (Homo sapiens) (UniProt P41145). Nature of the assay: Antagonist activity at human cloned kappa opioid receptor expressed in CHO cells assessed as inhibition of U69593-stimulated [35S]GTP-gamma-S binding. In kind it is functional, cell-based. Summed up: (§1)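 Agonist concentration-response curves for stimulated [35S]GTPγS binding are run with and without a single concentration of test compound. Ke = [L]/(DR−1), where DR is the ratio of agonist EC50 with and without compound.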
For orientation: GTPγS resists hydrolysis and so accumulates on activated G proteins.

The target in assay [2] is Mu-type opioid receptor (Homo sapiens) (UniProt P35372). Nature of the assay: Antagonist activity at human cloned mu opioid receptor expressed in CHO cells assessed as inhibition of DAMGO-stimulated [35S]GTPgammaS binding. In kind it is functional, cell-based. Summed up:
as §1

Assay [3] deals with CHO. Nature of the assay: Selectivity for human cloned kappa opioid receptor over human cloned delta opioid receptor expressed in CHO cells. In kind it is cell-based.
For assay [4], the target named is Delta-type opioid receptor (Homo sapiens) (UniProt P41143). Nature of the assay: Antagonist activity at human cloned delta opioid receptor expressed in CHO cells assessed as inhibition of DPDPE-stimulated [35S]GTP-gamma-S binding. In kind it is functional, cell-based. In outline:
as §1

Assay [5] relates to CHO. Nature of the assay: Selectivity for human cloned kappa opioid receptor over human cloned mu opioid receptor expressed in CHO cells. In kind it is cell-based.

Chain of Kappa-type opioid receptor (Homo sapiens) (P41145 whole entry): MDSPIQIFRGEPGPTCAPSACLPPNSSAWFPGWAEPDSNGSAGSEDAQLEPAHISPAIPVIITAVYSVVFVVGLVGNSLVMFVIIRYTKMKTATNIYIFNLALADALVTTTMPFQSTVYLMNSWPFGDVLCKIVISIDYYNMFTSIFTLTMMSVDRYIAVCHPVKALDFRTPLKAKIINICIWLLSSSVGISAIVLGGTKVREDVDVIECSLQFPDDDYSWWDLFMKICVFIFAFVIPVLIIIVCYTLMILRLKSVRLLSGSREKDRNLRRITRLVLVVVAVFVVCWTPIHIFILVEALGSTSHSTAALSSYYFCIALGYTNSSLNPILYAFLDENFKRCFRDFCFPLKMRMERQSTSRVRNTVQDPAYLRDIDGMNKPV
Chain of Delta-type opioid receptor (Homo sapiens) (P41143 whole entry): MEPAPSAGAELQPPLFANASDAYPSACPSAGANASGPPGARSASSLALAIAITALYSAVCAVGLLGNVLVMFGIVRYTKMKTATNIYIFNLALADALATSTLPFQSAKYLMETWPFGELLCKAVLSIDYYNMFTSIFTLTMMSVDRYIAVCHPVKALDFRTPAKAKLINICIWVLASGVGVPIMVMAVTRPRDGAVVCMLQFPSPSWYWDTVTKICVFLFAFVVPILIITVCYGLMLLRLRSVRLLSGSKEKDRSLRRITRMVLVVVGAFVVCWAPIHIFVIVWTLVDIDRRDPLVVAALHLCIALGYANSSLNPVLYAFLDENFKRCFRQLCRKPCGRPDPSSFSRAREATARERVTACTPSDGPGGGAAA
Chain of Mu-type opioid receptor (Homo sapiens) (P35372 whole entry): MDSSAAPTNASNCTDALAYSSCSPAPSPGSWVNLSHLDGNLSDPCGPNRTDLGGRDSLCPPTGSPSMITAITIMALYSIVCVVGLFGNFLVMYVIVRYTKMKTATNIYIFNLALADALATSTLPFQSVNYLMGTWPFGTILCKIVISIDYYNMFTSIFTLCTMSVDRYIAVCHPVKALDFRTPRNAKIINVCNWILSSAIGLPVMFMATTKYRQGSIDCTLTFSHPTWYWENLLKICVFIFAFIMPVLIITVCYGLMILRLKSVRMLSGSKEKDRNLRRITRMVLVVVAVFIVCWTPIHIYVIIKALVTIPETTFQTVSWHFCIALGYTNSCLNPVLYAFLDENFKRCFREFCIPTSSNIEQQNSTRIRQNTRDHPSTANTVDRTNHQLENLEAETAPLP

As to `CC(=O)Nc1ccc2c(c1)CN[C@@H](C(=O)N[C@H](CN1CC[C@@](C)(c3cccc(O)c3)[C@@H](C)C1)C(C)C)C2`, the Ke in assay [1] stood at 1.4 nM; in assay [2], 11 nM; in assay [4], 555 nM. The Ratio Ke in the assay with CHO [3] worked out at 396; in the assay with CHO [5], 7.9.
In the case of `CC(C)[C@@H](CN1CC[C@@](C)(c2cccc(O)c2)[C@@H](C)C1)NC(=O)c1c[nH]c2cc(O)ccc12`, the values for the Ke in assay [1], in assay [2] and in assay [4] were 4.5 nM, 4.8 nM and 224 nM, respectively. Also, the Ratio Ke with CHO [3] was determined as 50; in the assay with CHO [5], 1.1.
For the molecule `COc1ccc2cc(C(=O)N[C@H](CN3CC[C@@](C)(c4cccc(O)c4)[C@@H](C)C3)C(C)C)cnc2c1`, the Ke in assay [1] was found to be 11.4 nM; in assay [2], 19.5 nM; in assay [4], 158 nM. Besides, the Ratio Ke in the assay on CHO [3] was 14; with CHO [5], 1.7.
In the same order, the values of `CC(C)[C@@H](CN1CC[C@@](C)(c2cccc(O)c2)[C@@H](C)C1)NC(=O)c1cnc2cc(O)ccc2c1` are 9.3 nM, 48 nM, 229 nM, 25 and 5.2.
In the same order, the values of `CC(C)[C@@H](CN1CC[C@@](C)(c2cccc(O)c2)[C@@H](C)C1)NC(=O)CN1CCc2ccc(O)cc2C1` are 23.5 nM, 9.2 nM, 177 nM, 7.5 and 0.4.
As to `CC(C)[C@@H](CN1CC[C@@](C)(c2cccc(O)c2)[C@@H](C)C1)NC(=O)[C@H]1Cc2ccc(NS(C)(=O)=O)cc2CN1`, the Ke in assay [1] came out at 4 nM; in assay [2], 17.7 nM; in assay [4], 106 nM. Moreover, the Ratio Ke in the assay on CHO [3] is 27; in the assay on CHO [5] it was 4.4.
In the same order, the values of `CC(C)CN(CCN1CC[C@@](C)(c2cccc(O)c2)[C@@H](C)C1)C(=O)[C@H]1Cc2ccc(O)cc2CN1` are 1.9 nM, 1 nM, 39 nM, 21 and 0.5.
Take `COc1ccc2c(c1)CN(CC(=O)N[C@H](CN1CC[C@@](C)(c3cccc(O)c3)[C@@H](C)C1)C(C)C)CC2`: the Ke in assay [1] worked out at 16.8 nM; in assay [2], 17.7 nM; in assay [4] it was 51.7 nM. The Ratio Ke in the assay on CHO [3] worked out at 3; with CHO [5], 1.
Turning to `CC(C)[C@@H](CN1CC[C@@](C)(c2cccc(O)c2)[C@@H](C)C1)NC(=O)[C@H]1Cc2ccc(O)cc2CN1`, the Ratio Ke in the assay on CHO [3] was 3800; in the assay on CHO [5], 1250.
With `COc1ccc2cc(C(=O)N[C@H](CN3CC[C@@](C)(c4cccc(O)c4)[C@@H](C)C3)C(C)C)[nH]c2c1`, the Ke in assay [1] was 10.9 nM; in assay [2], 13.7 nM; in assay [4] it was 282 nM. The Ratio Ke in the assay with CHO [3] amounted to 26; in the assay on CHO [5], 1.3.
In the case of `COc1ccc2c(c1)CCN(CC(=O)N[C@H](CN1CC[C@@](C)(c3cccc(O)c3)[C@@H](C)C1)C(C)C)C2`, the Ke in assay [1] came to 26 nM; in assay [2] it was 11.4 nM; in assay [4], 76 nM. Besides, the Ratio Ke in the assay with CHO [3] worked out at 3; in the assay with CHO [5] it was 0.4.
In the case of `CC(C)CCN(CCN1CC[C@@](C)(c2cccc(O)c2)[C@@H](C)C1)C(=O)[C@H]1Cc2ccc(O)cc2CN1`, the Ke in assay [1] was 1.2 nM; in assay [2], 0.5 nM; in assay [4] it was 9.3 nM. Besides, the Ratio Ke was 8 with CHO [3] and 0.4 with CHO [5].
On to `CC[C@H](C)[C@@H](CN1CC[C@@](C)(c2cccc(O)c2)[C@@H](C)C1)NC(=O)[C@H]1Cc2ccc(O)cc2CN1`, for which the Ke in assay [1] was 0.03 nM; in assay [2], 3 nM; in assay [4] it was 24 nM. Further, the Ratio Ke in the assay on CHO [3] is 800; in the assay on CHO [5], 100.
The corresponding values for `CC(C)[C@@H](CN1CC[C@@](C)(c2cccc(O)c2)[C@@H](C)C1)NC(=O)[C@H]1Cc2ccc(N)cc2CN1` are 0.2 nM, 12.6 nM, 373 nM, 1860 and 63.
For the molecule `COc1ccc2nc(C(=O)N[C@H](CN3CC[C@@](C)(c4cccc(O)c4)[C@@H](C)C3)C(C)C)[nH]c2c1`, the results for the Ke in assay [1], in assay [2] and in assay [4] were 28.4 nM, 8.5 nM and 102 nM, respectively. In addition, the Ratio Ke in the assay with CHO [3] was 3.6; with CHO [5], 0.3.
As for `CC(C)[C@@H](CN1CC[C@@](C)(c2cccc(O)c2)[C@@H](C)C1)NC(=O)CN1CCc2cc(O)ccc2C1`, the Ke in assay [1] amounted to 3.9 nM; in assay [2], 21.4 nM; in assay [4] it was 408 nM. Also, the Ratio Ke with CHO [3] came out at 105; with CHO [5], 5.5.
Regarding `CC(C)[C@@H](CN1CC[C@@](C)(c2cccc(O)c2)[C@@H](C)C1)NC(=O)c1cc2ccc(O)cc2[nH]1`, the figures for the Ke in assay [1], in assay [2] and in assay [4] were 34.1 nM, 23.8 nM and 97 nM, respectively. Moreover, the Ratio Ke turned out to be 3 with CHO [3] and 0.7 in the assay on CHO [5].
For the molecule `CC(C)[C@@H](CN1CC[C@@](C)(c2cccc(O)c2)[C@@H](C)C1)NC(=O)[C@H]1Cc2ccccc2CN1`, the Ke in assay [1] was determined as 56 nM.
In the case of `COc1ccc2c(c1)CN[C@@H](C(=O)N[C@H](CN1CC[C@@](C)(c3cccc(O)c3)[C@@H](C)C1)C(C)C)C2`, the values for the Ke in assay [1], in assay [2] and in assay [4] were 0.06 nM, 51.4 nM and 118 nM, respectively. In addition, the values for the Ratio Ke with CHO [3] and in the assay with CHO [5] were 1980 and 857, respectively.
Consider `CC(C)[C@@H](CN1CC[C@@](C)(c2cccc(O)c2)[C@@H](C)C1)NC(=O)c1nc2ccc(O)cc2[nH]1`, for which the Ke in assay [1] was determined as 22.4 nM; in assay [2], 15.6 nM; in assay [4], 290 nM. The Ratio Ke with CHO [3] worked out at 13; in the assay on CHO [5] it was 0.7.
Take `CC(C)[C@@H](CN1CC[C@@](C)(c2cccc(O)c2)[C@@H](C)C1)NC(=O)[C@H]1Cc2ccc([N+](=O)[O-])cc2CN1`: the values for the Ke in assay [1], in assay [2] and in assay [4] were 6.4 nM, 7.9 nM and 65 nM, respectively. For the same molecule, the Ratio Ke with CHO [3] is 10; in the assay on CHO [5], 1.2.
